Calls of active or inactive are those of the source. The calls are words filed in the database; no cut-off is given here.
What was measured:
[1] = target: Metabotropic glutamate receptor 5 (Rattus norvegicus) (UniProt P31424); test: Inhibition of [3H]MPEP binding to mGluR5 in rat brain membrane at 100 uM; type: cell membranes
[2] = target: Metabotropic glutamate receptor 5 (Rattus norvegicus, UniProt P31424); test: Inhibition of [3H]MPEP binding to mGluR5 in rat brain membrane; type: cell membranes
Procedure, shortened: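 Rat brain membranes spun twice at 30,000g for 10 min, resuspended in ice-cold 50 mM Tris–HCl pH 7.0 with 1% BSA. Displacement by 10 drug concentrations run three times. Incubated 2.5 h at 4 °C to steady state, then filtered over PEI-presoaked glass-fibre filters.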

[3] = target: Metabotropic glutamate receptor 5 (Rattus norvegicus) (UniProt P31424); conditions: Brain, Membrane, 10 uM
[4] = target: Metabotropic glutamate receptor 5 (Homo sapiens, UniProt P41594); test: Antagonist activity against mGluR5 expressed in CHO cells assessed as inhibition of agonist-induced phosphoinositide hydrolysis; type: functional, cell-based
Chain of Metabotropic glutamate receptor 5 (Homo sapiens, UniProt P41594) (P41594 whole entry): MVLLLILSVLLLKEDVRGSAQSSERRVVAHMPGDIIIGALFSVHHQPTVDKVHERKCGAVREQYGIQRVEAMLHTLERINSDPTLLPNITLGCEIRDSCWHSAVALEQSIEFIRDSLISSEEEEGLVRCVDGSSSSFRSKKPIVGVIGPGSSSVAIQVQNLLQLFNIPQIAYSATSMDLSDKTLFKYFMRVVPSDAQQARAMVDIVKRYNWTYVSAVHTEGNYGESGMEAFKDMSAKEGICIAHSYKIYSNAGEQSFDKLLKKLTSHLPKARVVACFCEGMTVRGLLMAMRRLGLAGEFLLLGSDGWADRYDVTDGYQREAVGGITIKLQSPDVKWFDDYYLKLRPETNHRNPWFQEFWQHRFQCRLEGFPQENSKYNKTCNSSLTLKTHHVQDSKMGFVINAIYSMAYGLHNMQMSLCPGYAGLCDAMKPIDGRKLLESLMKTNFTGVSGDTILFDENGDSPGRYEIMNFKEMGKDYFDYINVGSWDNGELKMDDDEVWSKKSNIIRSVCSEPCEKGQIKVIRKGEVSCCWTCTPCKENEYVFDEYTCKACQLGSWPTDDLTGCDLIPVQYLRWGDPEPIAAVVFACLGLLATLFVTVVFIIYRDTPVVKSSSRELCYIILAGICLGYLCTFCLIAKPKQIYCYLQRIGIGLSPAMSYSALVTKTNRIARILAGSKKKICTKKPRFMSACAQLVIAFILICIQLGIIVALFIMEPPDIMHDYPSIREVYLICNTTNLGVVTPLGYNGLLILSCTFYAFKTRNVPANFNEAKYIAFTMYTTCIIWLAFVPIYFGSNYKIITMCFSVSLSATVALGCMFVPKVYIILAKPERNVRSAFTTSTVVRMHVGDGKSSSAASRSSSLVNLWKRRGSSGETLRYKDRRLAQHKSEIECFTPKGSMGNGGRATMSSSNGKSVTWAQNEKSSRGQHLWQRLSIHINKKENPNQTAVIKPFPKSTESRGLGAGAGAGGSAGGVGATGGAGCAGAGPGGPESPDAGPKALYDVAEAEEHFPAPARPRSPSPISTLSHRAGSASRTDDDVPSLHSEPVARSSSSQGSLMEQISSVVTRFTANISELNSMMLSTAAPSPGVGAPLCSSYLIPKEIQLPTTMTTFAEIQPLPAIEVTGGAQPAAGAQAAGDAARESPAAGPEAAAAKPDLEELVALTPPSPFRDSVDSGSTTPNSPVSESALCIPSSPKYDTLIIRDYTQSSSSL

Chain of Metabotropic glutamate receptor 5 (Rattus norvegicus) (P31424 21-1203 limits assumed): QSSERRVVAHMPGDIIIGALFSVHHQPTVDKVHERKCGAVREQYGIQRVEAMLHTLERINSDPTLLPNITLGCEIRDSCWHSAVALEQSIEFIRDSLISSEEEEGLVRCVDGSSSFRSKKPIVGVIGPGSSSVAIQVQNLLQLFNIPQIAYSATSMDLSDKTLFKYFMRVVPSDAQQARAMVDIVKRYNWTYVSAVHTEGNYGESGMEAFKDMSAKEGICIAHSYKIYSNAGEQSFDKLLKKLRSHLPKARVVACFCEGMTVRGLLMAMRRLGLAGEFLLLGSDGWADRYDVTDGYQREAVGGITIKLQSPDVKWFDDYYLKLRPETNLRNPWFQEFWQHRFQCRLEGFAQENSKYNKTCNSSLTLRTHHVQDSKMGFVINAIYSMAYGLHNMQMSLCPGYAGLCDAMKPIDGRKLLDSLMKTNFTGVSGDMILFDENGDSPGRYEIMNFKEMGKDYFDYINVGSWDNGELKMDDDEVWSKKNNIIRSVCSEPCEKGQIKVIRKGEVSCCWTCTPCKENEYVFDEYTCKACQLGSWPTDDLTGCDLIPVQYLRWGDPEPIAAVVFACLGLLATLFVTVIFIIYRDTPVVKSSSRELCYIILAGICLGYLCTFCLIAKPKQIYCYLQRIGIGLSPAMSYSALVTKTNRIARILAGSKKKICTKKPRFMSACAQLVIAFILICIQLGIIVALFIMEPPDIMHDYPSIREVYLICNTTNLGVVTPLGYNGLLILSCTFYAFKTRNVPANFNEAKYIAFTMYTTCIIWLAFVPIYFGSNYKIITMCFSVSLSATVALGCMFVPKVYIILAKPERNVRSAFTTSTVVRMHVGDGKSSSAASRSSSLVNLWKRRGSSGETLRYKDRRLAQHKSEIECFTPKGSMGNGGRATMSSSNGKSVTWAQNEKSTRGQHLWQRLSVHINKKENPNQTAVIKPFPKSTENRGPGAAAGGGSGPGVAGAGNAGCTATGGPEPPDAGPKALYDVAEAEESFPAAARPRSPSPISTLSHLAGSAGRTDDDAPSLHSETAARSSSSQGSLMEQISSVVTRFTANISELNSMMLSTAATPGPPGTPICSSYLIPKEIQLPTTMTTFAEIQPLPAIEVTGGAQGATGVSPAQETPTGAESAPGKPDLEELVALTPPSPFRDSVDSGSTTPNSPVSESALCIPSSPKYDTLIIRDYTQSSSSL
Chain of Metabotropic glutamate receptor 5 (Rattus norvegicus, UniProt P31424) (P31424 whole entry): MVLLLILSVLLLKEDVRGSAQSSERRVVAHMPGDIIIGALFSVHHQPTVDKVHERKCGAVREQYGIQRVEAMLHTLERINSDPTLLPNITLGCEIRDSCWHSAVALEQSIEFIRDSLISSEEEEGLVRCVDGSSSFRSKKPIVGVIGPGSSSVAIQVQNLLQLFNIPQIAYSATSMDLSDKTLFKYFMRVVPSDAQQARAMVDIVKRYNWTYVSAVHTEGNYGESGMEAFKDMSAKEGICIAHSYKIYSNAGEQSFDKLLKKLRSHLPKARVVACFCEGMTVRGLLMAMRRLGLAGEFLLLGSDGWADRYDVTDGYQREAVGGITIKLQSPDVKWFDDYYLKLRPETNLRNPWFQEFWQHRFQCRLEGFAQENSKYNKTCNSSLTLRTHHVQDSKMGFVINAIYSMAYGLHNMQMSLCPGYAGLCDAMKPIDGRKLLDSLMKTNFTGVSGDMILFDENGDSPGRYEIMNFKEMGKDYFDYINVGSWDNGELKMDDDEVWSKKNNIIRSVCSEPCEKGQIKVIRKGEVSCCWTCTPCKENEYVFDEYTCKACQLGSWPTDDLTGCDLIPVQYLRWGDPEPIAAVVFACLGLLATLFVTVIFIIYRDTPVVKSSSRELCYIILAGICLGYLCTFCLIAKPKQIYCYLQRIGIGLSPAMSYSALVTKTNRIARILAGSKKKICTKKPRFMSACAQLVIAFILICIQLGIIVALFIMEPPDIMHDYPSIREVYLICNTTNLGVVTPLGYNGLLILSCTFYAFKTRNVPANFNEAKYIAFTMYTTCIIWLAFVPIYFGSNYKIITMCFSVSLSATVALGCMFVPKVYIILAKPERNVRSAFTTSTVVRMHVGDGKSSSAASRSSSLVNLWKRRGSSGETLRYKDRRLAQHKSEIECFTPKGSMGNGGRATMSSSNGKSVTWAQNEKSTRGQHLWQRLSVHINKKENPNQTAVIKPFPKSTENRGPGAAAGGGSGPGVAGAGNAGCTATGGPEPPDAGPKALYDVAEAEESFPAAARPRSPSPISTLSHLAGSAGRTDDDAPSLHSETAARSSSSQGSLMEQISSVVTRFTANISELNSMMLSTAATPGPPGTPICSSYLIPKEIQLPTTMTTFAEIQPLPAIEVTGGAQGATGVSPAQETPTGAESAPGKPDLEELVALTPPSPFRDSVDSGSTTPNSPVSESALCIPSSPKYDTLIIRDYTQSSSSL

Cc1cccc(NC(=O)C2CCCN(Cc3ccccc3)C2)n1 (centres undefined)
inhibition [1]: 14%

Cc1cccc(NC(=O)c2cccc(Cl)c2)n1
IC50 [2]: 1.73 µM | inhibition [3]: 66%

Cc1csc(NC(=O)c2cccnc2)n1
Activity [1]: inactive

Cc1cccc(NC(=O)c2ccccc2)n1
IC50 [2]: 35 µM

Cc1ccc(O)c(/N=N/c2ccccc2)n1
IC50 [2]: 1.17 µM

Cc1cccc(NC(=O)c2cccc(OCCc3ccccc3)c2)n1
IC50 [2]: 23.6 µM

Cc1cccc(NC(=O)c2cccc(-c3ccccc3)c2)n1
IC50 [4]: 18.3 µM | IC50 [2]: 7.3 µM

Cc1csc(NC(=O)c2ccccc2)n1
IC50 [2]: 65 µM

O=C(Nc1ccccn1)c1ccccc1
IC50 [2]: 95.4 µM

Cc1cccc(NC(=O)c2cccc(S(C)(=O)=O)c2)n1
Activity [1]: inactive

Cc1cccc(/C=C/c2ccccc2)n1
IC50 [2]: 1.08 µM

COc1cccc(C(=O)Nc2nc(C)cs2)c1
IC50 [2]: 9.1 µM

Cc1cccc(NC(=O)C2CCCN(Cc3cccc(Cl)c3)C2)n1 (centres undefined)
inhibition [1]: 31%

O=C(Nc1cccc(Cl)n1)c1cccc(Cl)c1
IC50 [4]: 12.7 µM | IC50 [2]: 1.53 µM

Cc1cccc(NCc2ccccc2)n1
Activity [1]: inactive

Cc1csc(NC(=O)c2cccc(Cl)c2)n1
IC50 [4]: 15 µM | IC50 [2]: 5.49 µM

Cc1cccc(C(=O)Nc2cccc(C)n2)c1
IC50 [4]: 5.9 µM | IC50 [2]: 1.84 µM

Cc1cccc(NC(=O)c2ccc3ccccc3c2)n1
Activity [1]: inactive

Cc1cccc(NC(=O)c2cccc(/C=C/c3ccccc3)c2)n1
Activity [1]: inactive

Cc1cccc(NC(=O)c2cccc(OS(C)(=O)=O)c2)n1
IC50 [2]: 83.6 µM

Cc1cccc(NC(=O)c2cccc(I)c2)n1
IC50 [4]: 10.8 µM | IC50 [2]: 1.08 µM

Cc1ccc(S(=O)(=O)N2CCCC(C(=O)Nc3cccc(C)n3)C2)cc1 (centres undefined)
inhibition [1]: 31%

Cc1ccc(S(=O)(=O)Nc2cccc(C)n2)cc1
Activity [1]: inactive

Cc1cccc(NC(=O)c2cccc(C(F)(F)F)c2)n1
IC50 [2]: 18.7 µM

COc1cccc(C(=O)Nc2cccc(C)n2)c1
IC50 [4]: 46 µM | IC50 [2]: 9.76 µM

Cc1cccc(CNc2ccccc2)n1
Activity [1]: inactive

Cc1cccc(NC(=O)C2CCCN(C)C2)n1 (centres undefined)
Activity [1]: inactive

Cc1cccc(NC(=O)c2ccc(Cl)cc2)n1
Activity [1]: inactive

Cc1cccc(NC(=O)c2cccc(OCc3ccccc3)c2)n1
IC50 [2]: 33 µM

Cc1cccc(NC(=O)c2cccc3ccccc23)n1
IC50 [2]: 62.8 µM

Cc1cccc(NC(=O)c2cccc(Br)c2)n1
IC50 [4]: 5.48 µM | IC50 [2]: 0.65 µM

Cc1cccc(NC(=O)c2cccc(C#N)c2)n1
IC50 [4]: 5.33 µM | IC50 [2]: 0.33 µM

Cc1cccc(NC(=O)c2cccc(Oc3ccccc3)c2)n1
IC50 [2]: 57 µM

Cc1cccc(NC(=O)c2cccnc2)n1
Activity [1]: inactive

Cc1cccc(NC(=O)c2ccccc2Cl)n1
Activity [1]: inactive
